Sampled rows, rich in hits. Any-hit rate of the full collection: about 2%.
S100A4 inh HTS – blocks human S100A4 binding to myosin IIA peptide | P26447 | S100A4/TAMRA-MyoIIA peptide fluorescence polarization | inhibition, % at 10.7 µM | 0.14% of 360,000 active | AID 652163;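 active = mean inhibition of at least 70% across replicates, with every replicate also reaching that level; inconclusive = mean inhibition reaches 70% but some replicates fall short; inactive = mean inhibition below 70%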
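Material: human S100A4 monomer with TAMRA-labelled myosin IIA peptide; buffer or medium: HEPES pH 7.2 with CaCl2, KCl, NaCl, DTT, Triton; compound dosing: one concentration per compound; schedule: 5 min incubation before reading; benchmarks: neutral control DMSO, positive control TFP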
Xi reactivation – activators of X-chromosome reactivation in mouse fibroblasts; XiGFP mouse fibroblasts, % GFP-positive cells imaging, 3 d; cells co-treated with 5-aza-dC sensitizer; scaled so ellipticine positive control = 100%; 0.055% of 360,000 active; activation, % at 7.58 µM; AID 743238;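 active = mean normalized replicate activation at least 10% and every replicate at or above 10%; inconclusive = only one of the two criteria met; inactive = mean below 10% and not all replicates reach 10%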;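 also: 0% = median of on-plate neutral control wells and 100% = ellipticine 6 µM median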
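Material: XiGFP fibroblasts, SV40-immortalized. Buffer or medium: DMEM plus 5-aza-dC sensitizer. Compound: single concentration per compound, delivered by pin transfer. Times: 3 days compound exposure. Controls: ellipticine 6 µM.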
DENV2 CPE – DENV2-induced cell death inhibition | DENV2-infected cells, cytopathic effect rescue, plate reader | CPE inhibition, % at 9.99 µM | 1.7% of 350,000 active | AID 651640; in the data active = CPE inhibition above about 20%, passing the limit was not always enough; inconclusive = no clear call, values can overlap the other calls; tested in BHK-21 cells;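 also: 0% = median of neutral control wells and 100% = median of positive control wells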
E-sel inducer – E-selectin induction on HUVECs. P16581. HUVEC E-selectin immunofluorescence imaging; normalized: neutral wells 0, TNF-alpha wells 100. activation, % at 7.58 µM. 0.37% of 260,000 active. AID 686992;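 active = mean E-selectin-positive cell signal at least 10% of the positive control, reached in at least 60% of replicates, without over 20% cell loss; inconclusive = no rule given, readout overlaps actives, possibly toxicity-flagged; inactive = the rest, including those meeting only one limit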
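Test system: HUVEC | Signal: Immunofluorescence imaging | Read-out: Percent E-selectin-positive cells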
Numbers without * were called inactive; u = inconclusive; x = not tested or not shown; ! = not confirmed by another sample.

SMILES	S100A4 inh HTS	Xi reactivation	DENV2 CPE	E-sel inducer
FC(F)(F)c1cccnc1Oc1ccc(C2=NCCS2)cc1	-4	1	68*	x
CO[C@@H]1CN(C)C(=O)c2cc(NS(C)(=O)=O)ccc2OC[C@H](C)N(CC2CCCCC2)C[C@@H]1C	8	0	u	0
CS(=O)(=O)c1ccc2nc(NC(=O)c3ccc(=O)[nH]c3)sc2c1	11	0	x	0
CC1C=CCC2C(=O)N(c3ccc(Cl)cc3O)C(=O)C12 (stereo not drawn)	x	0	x	x
COc1cccc(NC(=O)N2[C@@H]3CNC[C@H]2C3c2ccc(-c3cccnc3)cc2)c1 (stereo partly drawn)	3	0	22*!	0
C[C@@H]1CN([C@H](C)CO)C(=O)Cc2cc(NC(=O)Nc3ccccc3)ccc2O[C@@H]1CN(C)C(=O)NC1CCCCC1	7	0	35*	0
CCN1C(=O)N[C@H]2C[C@@H](c3ccccc3)[C@@H](C)[C@@H](C(=O)N3CCCC3)C[C@H]21	-1	0	-6	1
CC(C)NC(=O)N1[C@H](C(=O)N2CCC(Cc3ccccc3)CC2)[C@@H](CO)[C@@H]2Cn3c(cccc3=O)[C@@H]21	54	0	26*	0
C[C@@H]1CN([C@H](C)CO)C(=O)c2cc(NC(=O)Nc3ccc4c(c3)OCO4)ccc2O[C@H]1CN(C)S(=O)(=O)c1ccc(F)cc1	0	0	8	51*
COc1cc2nc(N3CCN(C(=O)c4ccco4)CC3)nc(N)c2cc1OC	-9	0	-4	-2
C[C@H](O)[C@@H]1CN2CCc3c([nH]c4ccccc34)[C@@H]2C[C@@H]1N(C)C(=S)Nc1ccc(C#N)cc1	-15	0	25*	0
C[C@H](CO)N1C[C@H](C)[C@@H](CN(C)Cc2ccc(C(=O)O)cc2)OCCCC[C@H](C)Oc2ccc(NC(=O)Nc3ccc(C(F)(F)F)cc3)cc2C1=O	-5	0	-6	0
C[C@@H]1CN([C@@H](C)CO)C(=O)c2c(c3ccccc3n2C)-c2ccccc2CO[C@H]1CN(C)Cc1cccc2c1OCCCO2	-1	0	21*	1
COc1ccc(NC(=O)Nc2ccc3c(c2)CC(=O)N([C@H](C)CO)C[C@@H](C)[C@H](CN(C)S(=O)(=O)c2cn(C)cn2)O3)cc1	-7	0	75*	x
CN(Cc1ccc2c(c1)CCCN2C)C(=O)[C@H]1O[C@@H](n2cnc3c(N)ncnc32)[C@H](O)[C@@H]1O	12	0	3	1
C[C@H]1CN([C@@H](C)CO)C(=O)c2cccc(NS(C)(=O)=O)c2O[C@H]1CN(C)Cc1ccccc1	2	0	14	0
O=C(C[C@H]1C=C[C@H](NC(=O)Nc2ccc3c(c2)OCO3)[C@H](CO)O1)NCc1ccc2c(c1)OCO2	-3	1	-7	1
COc1cccc(-c2ccc(C3[C@H]4CNC[C@@H]3N4Cc3cccnc3)cc2)c1 (stereo partly drawn)	x	0	28*	1
COc1cccc(CNC(=O)c2cc3c(cc2Cl)N2CCCCCC2=NS3(=O)=O)c1	-3	0	7	100*
O=C1CCCn2cc(nn2)COC[C@@H](Cc2ccccc2)N1	117*	0	0	0
O=S(=O)(NN=Cc1cccc(Cl)c1)c1ccccc1	3	0	28*	0
Oc1ccccc1C=NCC(O)c1ccccc1 (stereo not drawn)	-4	0	76*	x
Cc1ccc(C(=O)COC(=O)c2ccco2)cc1C	-1	1	10	3
COC(=O)[C@H](CC(C)C)NC(=O)CC[C@H]1O[C@@H](n2cc(C)c(=O)[nH]c2=O)C[C@@H]1O	-3	0	70*	0
C[C@@H]1CCCCO[C@@H](CN(C)C(=O)Nc2ccc(F)cc2)[C@H](C)CN([C@H](C)CO)C(=O)c2cc(NC(=O)c3ccncc3)ccc2O1	35	0	27*	0
CCCCNC(=O)c1onc(CSc2ccccc2)c1C(=O)NCCCC	-3	0	2	0
COc1ccc(C)cc1NC(=O)C(OC(=O)c1cnc(C)cn1)c1ccccc1 (stereo not drawn)	-3	0	3	x
O=C(NCc1cccc(F)c1)[C@@H]1[C@@H](CO)[C@@H]2Cn3c(cccc3=O)[C@H]1N2C(=O)c1cnccn1	7	0	82*	0
Cc1ccc(NCc2nnc(SCC(=O)NNC(=O)Cc3ccccc3)n2C)cc1	-2	21*	3	0
